Data set [1] can be described thus: Inhibition of N-terminal GST tagged recombinant human EGFR L858R/T790M/C790S (668 to end residues) triple mutant expressed in baculovirus infected Sf9 insect cells using 5-FAM-EEPLYINSFPAKKK-CONH peptide as substrate preincubated for 10 mins followed by peptide substrate addition in presence of ATP.
Data set [2] addresses T1, Epidermal growth factor receptor (Homo sapiens, UniProt P00533, L858R/T790M). As to the kind of experiment: Inhibition of EGF stimulated EGFR L858R/T790M double mutant phosphorylation in human NCI-H1975 cells preincubated for 4 to 5 hrs followed by EGF stimulation for 10 mins by AlphaLISA method. It is filed as cell-based.
The nature of data set [3]: Inhibition of N-terminal GST tagged recombinant human EGFR ex19del (746 to 750)/ L858R/C790S (668 to end residues) triple mutant expressed in baculovirus infected Sf9 insect cells expression system using 5-FAM-EEPLYINSFPAKKK-CONH peptide as substrate preincubated for 10 mins followed by peptide substrate addition in presence of ATP.
Data set [4] addresses T1, Epidermal growth factor receptor. As to the kind of experiment: Inhibition of N-terminal GST tagged recombinant human EGFR L858R/T790M (669 to end residues) double mutant expressed in baculovirus infected Sf9 insect cells expression system using 5-FAM-EEPLYINSFPAKKK-CONH peptide as substrate preincubated for 10 mins followed by peptide substrate addition in presence of ATP.

Data set [5] concerns the target T2, Epidermal growth factor receptor (Homo sapiens, UniProt P00533). As to the kind of experiment: Inhibition of wild type EGFR in human A-431 cells preincubated for 4 to 5 hrs followed by EGF stimulation for 10 mins by AlphaLISA method. It is filed as cell-based.
Data set [6] can be described thus: Intrinsic clearance in human liver microsomes. It is filed as ADME, Microsome. To be noted: for Microsomal intrinsic clearance: microsomes. In general terms: Microsomes from liver hold many membrane-bound enzymes, among them those of drug oxidation.
The nature of data set [7]: Clearance in Sprague-Dawley rat at 1 mg/kg, iv. It is filed as ADME, organism-based. To be noted: in vivo. Summed up:
(§1)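 Sprague–Dawley rats (n = 3), single IV bolus of 1 mg/kg in 10% DMSO, 10% solutol, 80% of a 20% HP-β-CD solution (in water or in saline, depending on compound). Clearance is plasma clearance after the IV bolus.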

Data set [8] in a line: Half life in Sprague-Dawley rat at 1 mg/kg, iv. It is filed as ADME, organism-based. The settings on record: in vivo. Summed up:
as §1

A short description of data set [9]: Oral bioavailability in Sprague-Dawley rat at 5 mg/kg. It is filed as ADME, organism-based. To be noted: in vivo. Summed up: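 Sprague–Dawley rats (n = 3) received 1 mg/kg IV and 5 mg/kg PO. IV vehicle was 10% DMSO/10% solutol/80% (20% HP-β-CD). PO vehicle was a suspension in 20% solutol in 0.5% MC in water, or a solution matching the IV vehicle, depending on compound.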

Data set [10] in a line: Apparent permeability across apical to basolateral side in MDCK-MDR1 cells. It is filed as ADME, cell-based, Canis lupus familiaris. The settings on record: dog.
Data set [11] has as its target T2, Epidermal growth factor receptor. As to the kind of experiment: Inhibition of N-terminal GST tagged recombinant wild type human EGFR expressed in baculovirus infected Sf9 insect cells expression system using 5-FAM-EEPLYINSFPAKKK-CONH peptide as substrate preincubated for 10 mins followed by peptide substrate addition in presence of ATP.
Data set [12] in a line: Efflux ratio of apparent permeability in MDCK-MDR1 cells. It is filed as ADME, cell-based, Canis lupus familiaris. The settings on record: dog.

A word on the IC50: it is the midpoint of a concentration-inhibition curve. The clearance is a measure of how efficiently the substance is removed, as volume per time. The low end stands for a low capacity for elimination, the high end for a high capacity for elimination. The half-life is the time needed for the level to fall by half in the phase considered. The efflux ratio is a quotient of directional permeabilities that is used to spot active efflux.

T2 sequence (P00533 whole entry): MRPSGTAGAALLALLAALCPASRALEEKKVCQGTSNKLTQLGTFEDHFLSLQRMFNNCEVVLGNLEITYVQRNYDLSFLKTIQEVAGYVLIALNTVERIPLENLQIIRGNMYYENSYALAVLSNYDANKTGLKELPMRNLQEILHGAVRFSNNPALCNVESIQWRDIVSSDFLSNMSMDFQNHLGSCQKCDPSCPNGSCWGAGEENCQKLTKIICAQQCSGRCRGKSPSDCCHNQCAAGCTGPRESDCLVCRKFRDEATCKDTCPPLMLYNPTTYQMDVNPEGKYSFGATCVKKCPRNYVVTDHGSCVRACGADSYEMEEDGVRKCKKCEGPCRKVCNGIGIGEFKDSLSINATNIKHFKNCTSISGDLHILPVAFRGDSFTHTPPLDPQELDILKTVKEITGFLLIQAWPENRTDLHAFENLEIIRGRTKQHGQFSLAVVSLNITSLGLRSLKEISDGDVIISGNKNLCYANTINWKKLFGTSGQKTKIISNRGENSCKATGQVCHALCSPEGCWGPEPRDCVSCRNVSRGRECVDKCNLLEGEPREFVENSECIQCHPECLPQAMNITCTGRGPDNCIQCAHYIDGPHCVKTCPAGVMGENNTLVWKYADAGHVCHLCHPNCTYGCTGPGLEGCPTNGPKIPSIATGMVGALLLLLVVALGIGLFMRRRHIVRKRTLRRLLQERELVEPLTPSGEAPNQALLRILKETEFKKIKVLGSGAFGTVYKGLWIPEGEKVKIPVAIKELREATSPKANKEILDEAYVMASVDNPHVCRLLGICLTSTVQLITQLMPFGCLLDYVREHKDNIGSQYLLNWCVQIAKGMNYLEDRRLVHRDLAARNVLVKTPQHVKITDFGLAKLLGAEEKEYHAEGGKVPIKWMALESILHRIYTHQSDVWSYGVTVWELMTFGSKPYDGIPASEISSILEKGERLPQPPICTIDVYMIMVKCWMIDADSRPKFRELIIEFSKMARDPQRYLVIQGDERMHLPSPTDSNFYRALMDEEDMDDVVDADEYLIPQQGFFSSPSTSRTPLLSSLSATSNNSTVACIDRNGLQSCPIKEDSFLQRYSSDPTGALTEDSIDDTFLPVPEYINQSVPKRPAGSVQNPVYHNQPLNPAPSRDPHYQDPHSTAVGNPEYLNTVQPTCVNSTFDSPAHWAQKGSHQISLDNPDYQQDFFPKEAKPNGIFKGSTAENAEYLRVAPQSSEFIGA
T1 sequence (P00533 25-1210 T790M/L858R limits assumed): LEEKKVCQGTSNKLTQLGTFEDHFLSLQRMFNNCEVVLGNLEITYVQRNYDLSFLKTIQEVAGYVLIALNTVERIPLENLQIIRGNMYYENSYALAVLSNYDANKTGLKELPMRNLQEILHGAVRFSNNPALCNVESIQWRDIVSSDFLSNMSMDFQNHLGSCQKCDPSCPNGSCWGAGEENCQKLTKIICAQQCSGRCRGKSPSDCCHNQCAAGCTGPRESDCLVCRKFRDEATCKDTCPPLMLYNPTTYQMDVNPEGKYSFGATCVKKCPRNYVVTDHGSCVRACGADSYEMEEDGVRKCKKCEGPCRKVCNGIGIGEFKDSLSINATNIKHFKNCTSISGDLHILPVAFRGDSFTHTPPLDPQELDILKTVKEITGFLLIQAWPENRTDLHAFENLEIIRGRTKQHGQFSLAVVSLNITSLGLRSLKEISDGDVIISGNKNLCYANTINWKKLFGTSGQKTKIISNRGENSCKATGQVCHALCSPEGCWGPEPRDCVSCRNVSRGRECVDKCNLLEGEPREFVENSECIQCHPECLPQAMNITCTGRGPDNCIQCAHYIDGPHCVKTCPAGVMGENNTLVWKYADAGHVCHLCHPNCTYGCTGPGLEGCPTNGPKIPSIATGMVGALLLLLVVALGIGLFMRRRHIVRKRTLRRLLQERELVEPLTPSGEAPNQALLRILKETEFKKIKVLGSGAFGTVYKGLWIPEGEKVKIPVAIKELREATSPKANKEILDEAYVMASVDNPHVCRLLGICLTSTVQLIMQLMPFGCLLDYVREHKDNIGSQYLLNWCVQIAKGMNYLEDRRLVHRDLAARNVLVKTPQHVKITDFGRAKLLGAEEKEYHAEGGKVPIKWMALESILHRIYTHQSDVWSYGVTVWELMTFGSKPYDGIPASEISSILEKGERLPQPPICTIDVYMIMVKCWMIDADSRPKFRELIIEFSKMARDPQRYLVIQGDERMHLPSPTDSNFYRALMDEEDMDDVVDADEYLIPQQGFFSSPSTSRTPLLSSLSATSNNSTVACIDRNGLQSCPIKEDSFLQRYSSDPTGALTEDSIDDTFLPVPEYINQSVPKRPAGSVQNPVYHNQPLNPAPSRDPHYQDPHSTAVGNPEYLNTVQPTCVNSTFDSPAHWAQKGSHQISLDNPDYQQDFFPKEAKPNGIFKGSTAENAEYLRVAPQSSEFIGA

Consider `COCC1CN(c2ncc(C(C)C)c3cc(Nc4ccnc(N5CC[C@@H](O)[C@@](C)(F)C5)n4)ncc23)C1`, for which the IC50 is 25 nM in data set [1], 40 nM in [2], 24 nM in data set [3] and 11 nM in [4].
Take `CC(C)c1cnc(N2CCC2)c2cnc(Nc3ccnc(N4CC[C@@H](O)[C@@](C)(F)C4)n3)cc12`: the IC50 in [1] came to 12 nM; in [2], 20 nM; in [3], 9.1 nM; in data set [5], 8670 nM; in data set [4], 2.1 nM. The molecule also came in with a Microsomal intrinsic clearance in data set [6] of 106 µL/min/mg.
In the case of `CC(C)c1cnc(N2CC[C@@H]2C)c2cnc(Nc3ccnc(N4CC[C@@H](O)[C@@](C)(F)C4)n3)cc12`, the IC50 stood at 113 nM in data set [1], 210 nM in data set [2], 110 nM in data set [3] and 106 nM in [4].
For the molecule `CC(C)c1ccc(N2CC(CS(C)(=O)=O)C2)c2cnc(Nc3ccnc(N4CC[C@@H](O)[C@@](C)(F)C4)n3)cc12`, the clearance in data set [7] stood at 20 mL/min/kg. Also, the half-life in [8] is 3 h. The molecule also displayed a F in data set [9] of 85%. The Papp in [10] was 17 10^-6 cm/s.
As for `CNc1ncc(C(C)C)c2cc(Nc3ccnc(N4CC[C@@H](O)[C@@](C)(F)C4)n3)ncc12`, the Microsomal intrinsic clearance in data set [6] stood at 31 µL/min/mg.
For `CNC(=O)c1cnc(Nc2ccnc(N3CC[C@@H](O)[C@@H](F)C3)n2)cc1NC(C)C`, the IC50 is 105 nM in data set [1]; 420 nM in data set [2]; over 25000 nM in data set [5]; 99 nM in data set [4]; over 10000 nM in data set [11]. Also, in data set [6], the Microsomal intrinsic clearance is 9.1 µL/min/mg.
On to `CC(C)c1cnc(N2CCCC2)c2cnc(Nc3ccnc(N4CC[C@@H](O)[C@@](C)(F)C4)n3)cc12`, for which the IC50 in data set [1] is 21.5 nM; in data set [2], 52 nM; in data set [3] it was 23 nM. In [6], the Microsomal intrinsic clearance amounted to 65 µL/min/mg.
On to `CNc1ncc(C(C)C)c2cc(Nc3ccnc(N4CC[C@@H](O)[C@@H](F)C4)n3)ncc12`, for which the IC50 in data set [1] is 46 nM; in data set [2], 67 nM; in [5], over 25000 nM; in data set [4], 50 nM; in data set [11], over 10000 nM. Further, in data set [6] (liver microsomes, read-out: CLH), the microsomal CLint turned out to be 19.1 µL/min/mg.
As for `CC(C)c1ncc(N2CC[C@H]2C)c2cnc(Nc3ccnc(N4CC[C@@H](O)[C@@](C)(F)C4)n3)cc12`, the IC50 in data set [1] worked out at 9 nM; in data set [2], 23 nM; in [3] it was 6 nM; in [4], 2.2 nM; in [11], 3420 nM. The same molecule displayed a Microsomal intrinsic clearance in data set [6] of 159 µL/min/mg.
Take `CC(C)c1cnc(N2CC[C@H]2C)c2cnc(Nc3ccnc(N4CC[C@@H](O)[C@@](C)(F)C4)n3)cc12`: the IC50 in [2] came to 7 nM; in data set [3], 0.8 nM; in data set [5], 9960 nM; in [4] it was 0.3 nM; in [11], 7290 nM. Also, in [6], the Microsomal intrinsic clearance is 80 µL/min/mg.
In the case of `CNC(=O)C1CN(c2ncc(C(C)C)c3cc(Nc4ccnc(N5CC[C@@H](O)[C@@](C)(F)C5)n4)ncc23)C1`, the IC50 in data set [1] was determined as 1.1 nM; in [2], 32 nM; in [3], 3.4 nM; in data set [4] it was 1 nM.
Turning to `COC1CN(c2ncc(C(C)C)c3cc(Nc4ccnc(N5CC[C@@H](O)[C@@](C)(F)C5)n4)ncc23)C1`, the IC50 in data set [1] amounted to 7.2 nM; in data set [2], 24 nM; in data set [3], 6.3 nM; in data set [4] it was 3.4 nM. For the same molecule, in [6], the Microsomal intrinsic clearance came out at 91 µL/min/mg.
In the case of `CNC(=O)c1cnc(Nc2ccnc(N3CCC(O)CC3)n2)cc1NC(C)C`, the IC50 is 266 nM in data set [1]; 914 nM in data set [2]; over 25000 nM in data set [5]; 290 nM in data set [4]; over 10000 nM in data set [11]. Besides, the Microsomal intrinsic clearance in data set [6] was 4 µL/min/mg.
As to `CC(C)c1cnc(N2C[C@H](CS(C)(=O)=O)[C@H]2C)c2cnc(Nc3ccnc(N4CC[C@@H](O)[C@@](C)(F)C4)n3)cc12`, the efflux ratio in [12] was determined as 16. Further, the IC50 in [2] was found to be 1.7 nM; in data set [5] it was 781 nM; in data set [4] it was 0.2 nM; in data set [11], 270 nM. In [10], the Papp was 5 10^-6 cm/s.
For `CC(C)c1cnc(N2CC(C#N)C2)c2cnc(Nc3ccnc(N4CC[C@@H](O)[C@@](C)(F)C4)n3)cc12`, the IC50 in [1] was determined as 5.3 nM; in [2] it was 17 nM; in data set [3], 4.8 nM; in [11], 3400 nM. This molecule also gave a Microsomal intrinsic clearance in data set [6] of 85 µL/min/mg.
As for `CC(C)c1cnc(N2CC(O)C2)c2cnc(Nc3ccnc(N4CC[C@@H](O)[C@@](C)(F)C4)n3)cc12`, the IC50 in [1] was determined as 11 nM; in data set [2], 41 nM; in data set [3], 8.1 nM; in data set [4], 3.6 nM; in data set [11], 5520 nM. The same molecule showed a Microsomal intrinsic clearance in data set [6] of 43 µL/min/mg.
For `CC(C)c1ncc(N2C[C@H](O)[C@H]2C)c2cnc(Nc3ccnc(N4CC[C@@H](O)[C@@](C)(F)C4)n3)cc12`, the concentration for half-maximal inhibition (IC50) in data set [1] amounted to 10 nM; in [2] it was 13 nM; in data set [3], 8.1 nM; in data set [4], 1.8 nM; in data set [11] it was 4190 nM. Besides, the Microsomal intrinsic clearance in [6] was found to be 45 µL/min/mg.
In data set [6], `CC(C)c1cnc(N2C[C@H](O)[C@H]2C)c2cnc(Nc3ccnc(N4CC[C@@H](O)[C@@](C)(F)C4)n3)cc12` came in with a Microsomal intrinsic clearance of 25 µL/min/mg.
In the case of `CC(C)c1ccc(N2C[C@H](O)[C@H]2C)c2cnc(Nc3ccnc(N4CC[C@@H](O)[C@@](C)(F)C4)n3)cc12`, the IC50 came to 7.5 nM in data set [1]; 19 nM in [2]; 5.5 nM in [3]; 0.5 nM in data set [4]; 2220 nM in data set [11]. The Microsomal intrinsic clearance in [6] stood at 17 µL/min/mg.
Turning to `CC(C)c1nnc(N2CC[C@H]2C)c2cnc(Nc3ccnc(N4CC[C@@H](O)[C@@](C)(F)C4)n3)cc12`, the IC50 in data set [1] was 12.7 nM; in data set [2], 25 nM; in [3], 9.6 nM; in data set [4], 16 nM; in [11] it was 8170 nM. The molecule also registered a Microsomal intrinsic clearance in [6] of 96 µL/min/mg.
`CC(C)c1cnc(N2CC(CS(C)(=O)=O)C2)c2cnc(Nc3ccnc(N4CC[C@@H](O)[C@@](C)(F)C4)n3)cc12` came in with a clearance in data set [7] of 67 mL/min/kg. This molecule also had a half-life in [8] of 1.6 h. Moreover, the Microsomal intrinsic clearance in data set [6] came out at 9.6 µL/min/mg. For the same molecule, in data set [9], the F is reported as 2%.
As to `CC(C)c1cnc(N2CC(C(=O)N(C)C)C2)c2cnc(Nc3ccnc(N4CC[C@@H](O)[C@@](C)(F)C4)n3)cc12`, the Microsomal intrinsic clearance in data set [6] worked out at 102 µL/min/mg.

The values are drawn from ChEMBL document CHEMBL5137066, “Discovery of BLU-945, a Reversible, Potent, and Wild-Type-Sparing Next-Generation EGFR Mutant Inhibitor for Treatment-Resistant Non-Small-Cell Lung Cancer” (J Med Chem, 2022).
